In ChEMBL document CHEMBL3792331, “Identification and synthesis of potent and selective pyridyl-isoxazole based agonists of sphingosine-1-phosphate 1 (S1P1)” (Bioorg Med Chem Lett, 2016):

Columns and labels:
[1] = Plasma concentration Lewis rat at 1 mg/kg, po after 24 hrs; assay type: ADME, organism-based
Method in brief: (§1)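 Lewis rats given 1.0 mg/kg orally as solution or suspension in vehicle. Plasma drug concentration measured in blood drawn at 4 h and 24 h; 4 h/24 h ratio taken from these values.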

Cynomolgus monkey [2] = assay: Ratio of Cmax to Cmin in cynomolgus monkey at 1 mg/kg, po; assay type: ADME, organism-based, Macaca fascicularis; details: in vivo
Mus musculus [3] = assay: Clearance in mouse at 2 mg/kg, iv relative to hepatic blood flow; assay type: ADME, organism-based, Liver; details: in vivo
Cytochrome P450 2D6 = Cytochrome P450 2D6 (Homo sapiens, UniProt P10635); assay: Inhibition of CYP2D6 (unknown origin); assay type: ADME
[4] = Plasma concentration Lewis rat at 1 mg/kg, po after 4 hrs; assay type: ADME, organism-based; method in brief: as §1
[5] = Protein binding in rat plasma; assay type: ADME, cell-free; details: read-out: PPB (converted)
[6] = biological target: Sphingosine 1-phosphate receptor 3 (Homo sapiens, UniProt Q99500); assay: Agonist activity at human S1P3 receptor expressed in EDG3-Ga15-bla HEK293T cell membranes assessed as stimulation of [35S]GTPgamma binding incubated for 45 mins by liquid scintillation counting method; set-up: species or system HEK-293T
Method in brief: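 Membranes from S1P1/CHO cells (S1P1) or EDG3-Ga15-bla HEK293T cells (S1P3), final protein […], with 3-fold compound dilutions. Buffer: 20 mM HEPES pH 7.5, 10 mM MgCl2, 150 mM NaCl, 1 mM EGTA, 1 mM DTT, GDP, 0.1% fatty acid free BSA, saponin. [35S]GTP 0.2 nM final. Room temperature, 45 min. Filtered, washed with water, dried 60 °C. EC50 taken at 50% of each compound's Ymax.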

[7] = Volume of distribution at steady state in cynomolgus monkey at 1 mg/kg, iv; assay type: ADME, organism-based, Macaca fascicularis; details: in vivo, read-out: Vdss
Method in brief: (§2)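 Multi-species pharmacokinetic study with separate iv and oral dosing arms. Steady-state volume of distribution was taken from the iv arm: 2 mg/kg in mouse and rat, 1 mg/kg in cynomolgus monkey and dog. Oral doses in the same study were 5 mg/kg in mouse and rat and 1 mg/kg in monkey and dog.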

[8] = Clearance in dog at 1 mg/kg, iv; assay type: ADME, organism-based, Canis lupus familiaris; details: in vivo
[9] = Half life in mouse at 2 mg/kg, iv; assay type: ADME, organism-based; details: in vivo
Rattus norvegicus [10] = assay: Reduction in circulating lymphocytes in Lewis rat at 0.3 mg/kg, po after 24 hrs; assay type: functional
Method in brief: (§3)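 Healthy Lewis rats dosed orally with test article as solution or suspension in vehicle, or vehicle alone. Blood drawn at 4 h and 24 h. Circulating lymphocyte percentage measured by hematology analyzer, expressed as reduction versus the vehicle group. Group average, n = 3–4.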

Canis familiaris [11] = assay: Ratio of Cmax to Cmin in dog at 1 mg/kg, po; assay type: ADME, organism-based, Canis lupus familiaris; details: in vivo
Cytochrome P450 2C9 = Cytochrome P450 2C9 (Homo sapiens, UniProt P11712); assay: Inhibition of CYP2C9 (unknown origin); assay type: ADME
Liver microsome [12] = assay: Stability in rat liver microsomes assessed as compound remaining; assay type: ADME
Salmonella typhimurium = assay: Mutagenicity in Salmonella typhimurium; assay type: toxicity, organism-based; details: salmonella enterica subsp. enterica serovar typhimurium
[13] = Protein binding in monkey plasma; assay type: ADME, cell-free, Macaca mulatta; details: rhesus monkey, read-out: PPB (converted)
Canis familiaris [14] = assay: Clearance in dog at 1 mg/kg, iv relative to hepatic blood flow; assay type: ADME, organism-based, Canis lupus familiaris, Liver; details: in vivo
Cytochrome P450 2B6 = biological target: T1, Cytochrome P450 2B6 (Homo sapiens, UniProt P20813); assay: Inhibition of CYP2B6 (unknown origin); assay type: ADME
T1 sequence (P20813 whole entry): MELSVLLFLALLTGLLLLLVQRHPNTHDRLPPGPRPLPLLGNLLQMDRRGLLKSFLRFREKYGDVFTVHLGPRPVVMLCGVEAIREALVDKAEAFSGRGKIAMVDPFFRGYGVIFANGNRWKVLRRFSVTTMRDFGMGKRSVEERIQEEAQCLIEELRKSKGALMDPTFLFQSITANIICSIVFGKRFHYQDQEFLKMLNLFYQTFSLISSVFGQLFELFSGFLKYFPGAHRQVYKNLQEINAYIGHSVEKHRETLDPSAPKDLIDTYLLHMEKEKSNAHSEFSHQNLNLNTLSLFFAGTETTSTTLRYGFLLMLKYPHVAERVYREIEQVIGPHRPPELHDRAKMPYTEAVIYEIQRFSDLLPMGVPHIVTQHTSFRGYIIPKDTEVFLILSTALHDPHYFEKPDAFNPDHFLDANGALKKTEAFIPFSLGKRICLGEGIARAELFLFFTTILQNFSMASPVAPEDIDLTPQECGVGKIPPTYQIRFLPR

[15] = Protein binding in human plasma; assay type: ADME, cell-free; details: read-out: PPB (converted)
CHO = assay: Selectivity index, ratio of EC50 for agonist activity at human S1P4 receptor to EC50 for agonist activity at human S1P1 receptor expressed in CHO cell membranes; assay type: cell-based
Rattus norvegicus [16] = assay: Reduction in circulating lymphocytes in Lewis rat at 1 mg/kg, po after 4 hrs; assay type: functional; method in brief: as §3
Cynomolgus monkey [17] = assay: Clearance in cynomolgus monkey at 1 mg/kg, iv relative to hepatic blood flow; assay type: ADME, organism-based, Macaca fascicularis, Liver; details: in vivo
Mus musculus [18] = assay: Ratio of Cmax to Cmin in mouse at 5 mg/kg, po; assay type: ADME, organism-based; details: in vivo
Liver microsome [19] = assay: Stability in human liver microsomes assessed as compound remaining; assay type: ADME
Cytochrome P450 3A4 = Cytochrome P450 3A4 (Homo sapiens, UniProt P08684); assay: Inhibition of CYP3A4 (unknown origin); assay type: ADME
Homo sapiens = species on record: Homo sapiens; assay: Inhibition of potassium channel (unknown origin) at 10 uM by patch clamp assay
[20] = Volume of distribution at steady state in dog at 1 mg/kg, iv; assay type: ADME, organism-based, Canis lupus familiaris; details: in vivo, read-out: Vdss; method in brief: as §2
hERG (KCNH2) = hERG (KCNH2) (Homo sapiens, UniProt Q12809); assay: Inhibition of human ERG at 30 uM by patch clamp assay
[21] = Oral bioavailability in mouse at 5 mg/kg; assay type: ADME, organism-based; details: in vivo
[22] = Half life in rat at 2 mg/kg, iv; assay type: ADME, organism-based; details: in vivo
Cytochrome P450 1A2 = biological target: T2, Cytochrome P450 1A2 (Homo sapiens, UniProt P05177); assay: Inhibition of CYP1A2 (unknown origin); assay type: ADME
T2 sequence (P05177 whole entry): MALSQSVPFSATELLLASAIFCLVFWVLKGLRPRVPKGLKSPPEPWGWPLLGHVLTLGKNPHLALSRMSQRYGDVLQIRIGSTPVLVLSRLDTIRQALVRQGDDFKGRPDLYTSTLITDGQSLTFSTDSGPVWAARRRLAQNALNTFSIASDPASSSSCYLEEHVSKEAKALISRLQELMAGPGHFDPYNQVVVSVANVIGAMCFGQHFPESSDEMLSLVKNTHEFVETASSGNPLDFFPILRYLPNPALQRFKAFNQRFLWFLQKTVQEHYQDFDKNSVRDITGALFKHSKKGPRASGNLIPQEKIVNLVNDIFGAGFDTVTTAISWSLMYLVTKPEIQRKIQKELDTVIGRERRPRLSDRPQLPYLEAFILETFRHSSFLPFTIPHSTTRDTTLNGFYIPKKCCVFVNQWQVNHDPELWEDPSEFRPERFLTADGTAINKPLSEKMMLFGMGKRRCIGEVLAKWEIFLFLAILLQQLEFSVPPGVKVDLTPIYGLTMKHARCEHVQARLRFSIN

[23] = Clearance in rat at 2 mg/kg, iv; assay type: ADME, organism-based; details: in vivo
[24] = Stability in mouse liver microsomes assessed as compound remaining; assay type: ADME

Cytochrome P450 3A4, sequence (P08684 whole entry): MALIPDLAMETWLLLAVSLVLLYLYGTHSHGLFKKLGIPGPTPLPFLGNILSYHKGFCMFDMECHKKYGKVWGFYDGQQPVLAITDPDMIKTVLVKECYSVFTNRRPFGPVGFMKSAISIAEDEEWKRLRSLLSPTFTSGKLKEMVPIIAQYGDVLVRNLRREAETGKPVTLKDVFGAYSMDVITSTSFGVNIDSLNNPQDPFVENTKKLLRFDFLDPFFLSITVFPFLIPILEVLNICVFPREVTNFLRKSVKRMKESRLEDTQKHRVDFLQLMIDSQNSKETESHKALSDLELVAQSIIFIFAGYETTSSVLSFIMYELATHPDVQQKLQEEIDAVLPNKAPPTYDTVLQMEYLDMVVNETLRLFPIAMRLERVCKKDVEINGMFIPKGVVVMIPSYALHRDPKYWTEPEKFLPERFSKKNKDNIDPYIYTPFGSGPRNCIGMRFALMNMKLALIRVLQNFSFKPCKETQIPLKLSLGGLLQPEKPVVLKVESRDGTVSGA
Cytochrome P450 2C9, sequence (P11712 whole entry): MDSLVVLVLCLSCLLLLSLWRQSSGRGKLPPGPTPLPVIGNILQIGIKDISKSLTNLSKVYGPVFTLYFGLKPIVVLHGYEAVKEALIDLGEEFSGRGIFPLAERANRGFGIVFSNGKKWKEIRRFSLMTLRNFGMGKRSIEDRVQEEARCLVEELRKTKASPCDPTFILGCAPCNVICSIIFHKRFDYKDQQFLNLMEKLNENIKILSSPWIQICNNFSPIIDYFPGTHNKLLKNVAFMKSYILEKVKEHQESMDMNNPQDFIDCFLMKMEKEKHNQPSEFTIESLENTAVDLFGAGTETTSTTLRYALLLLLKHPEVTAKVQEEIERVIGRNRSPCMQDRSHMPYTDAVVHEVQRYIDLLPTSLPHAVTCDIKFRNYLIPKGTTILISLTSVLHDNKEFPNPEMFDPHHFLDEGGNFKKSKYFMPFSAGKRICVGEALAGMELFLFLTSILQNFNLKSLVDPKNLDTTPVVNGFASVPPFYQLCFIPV
Cytochrome P450 2D6, sequence (P10635 whole entry): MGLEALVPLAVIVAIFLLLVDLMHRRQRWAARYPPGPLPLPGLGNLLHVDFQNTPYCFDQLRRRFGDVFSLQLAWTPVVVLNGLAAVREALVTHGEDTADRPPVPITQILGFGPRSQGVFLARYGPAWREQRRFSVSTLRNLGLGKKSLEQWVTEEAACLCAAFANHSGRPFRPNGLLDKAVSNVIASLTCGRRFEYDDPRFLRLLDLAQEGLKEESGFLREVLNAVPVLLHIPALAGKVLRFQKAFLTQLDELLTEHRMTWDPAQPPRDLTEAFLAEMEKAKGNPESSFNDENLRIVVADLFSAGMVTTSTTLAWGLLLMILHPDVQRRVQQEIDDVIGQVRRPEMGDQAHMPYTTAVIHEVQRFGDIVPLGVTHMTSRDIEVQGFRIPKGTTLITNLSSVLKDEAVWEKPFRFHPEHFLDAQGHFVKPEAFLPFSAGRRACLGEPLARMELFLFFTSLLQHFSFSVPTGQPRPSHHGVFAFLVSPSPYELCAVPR
hERG (KCNH2), sequence (Q12809 whole entry): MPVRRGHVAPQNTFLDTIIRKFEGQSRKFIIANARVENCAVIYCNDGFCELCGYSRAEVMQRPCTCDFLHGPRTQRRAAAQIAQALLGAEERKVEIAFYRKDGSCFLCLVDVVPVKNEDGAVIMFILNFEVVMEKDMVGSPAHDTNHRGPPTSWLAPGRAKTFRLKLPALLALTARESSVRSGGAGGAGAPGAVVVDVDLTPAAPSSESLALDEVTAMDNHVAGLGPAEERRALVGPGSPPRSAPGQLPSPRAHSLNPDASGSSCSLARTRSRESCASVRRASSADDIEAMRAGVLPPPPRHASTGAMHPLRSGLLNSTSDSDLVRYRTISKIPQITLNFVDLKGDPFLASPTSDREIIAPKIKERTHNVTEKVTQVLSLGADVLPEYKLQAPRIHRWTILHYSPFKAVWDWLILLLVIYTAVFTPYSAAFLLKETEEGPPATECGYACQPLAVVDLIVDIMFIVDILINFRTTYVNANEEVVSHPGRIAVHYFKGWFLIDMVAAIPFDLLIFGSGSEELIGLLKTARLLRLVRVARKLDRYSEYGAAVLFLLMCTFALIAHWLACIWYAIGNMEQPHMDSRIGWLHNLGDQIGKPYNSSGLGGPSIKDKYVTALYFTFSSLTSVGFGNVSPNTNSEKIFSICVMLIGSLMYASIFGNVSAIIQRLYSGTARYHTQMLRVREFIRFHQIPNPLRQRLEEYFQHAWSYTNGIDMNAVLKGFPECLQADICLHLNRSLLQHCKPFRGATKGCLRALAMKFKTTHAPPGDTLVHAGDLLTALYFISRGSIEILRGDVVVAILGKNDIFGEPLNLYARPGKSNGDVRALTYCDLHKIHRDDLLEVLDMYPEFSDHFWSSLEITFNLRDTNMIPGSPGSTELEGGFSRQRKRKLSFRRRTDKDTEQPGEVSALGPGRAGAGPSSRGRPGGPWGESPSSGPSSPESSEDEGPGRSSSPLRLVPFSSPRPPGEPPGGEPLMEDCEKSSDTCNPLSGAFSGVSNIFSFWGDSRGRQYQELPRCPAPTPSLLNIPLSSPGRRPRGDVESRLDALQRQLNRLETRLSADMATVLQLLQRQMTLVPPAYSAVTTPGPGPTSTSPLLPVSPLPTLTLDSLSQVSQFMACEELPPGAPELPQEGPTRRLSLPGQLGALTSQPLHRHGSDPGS
Sphingosine 1-phosphate receptor 3, sequence (Q99500 whole entry): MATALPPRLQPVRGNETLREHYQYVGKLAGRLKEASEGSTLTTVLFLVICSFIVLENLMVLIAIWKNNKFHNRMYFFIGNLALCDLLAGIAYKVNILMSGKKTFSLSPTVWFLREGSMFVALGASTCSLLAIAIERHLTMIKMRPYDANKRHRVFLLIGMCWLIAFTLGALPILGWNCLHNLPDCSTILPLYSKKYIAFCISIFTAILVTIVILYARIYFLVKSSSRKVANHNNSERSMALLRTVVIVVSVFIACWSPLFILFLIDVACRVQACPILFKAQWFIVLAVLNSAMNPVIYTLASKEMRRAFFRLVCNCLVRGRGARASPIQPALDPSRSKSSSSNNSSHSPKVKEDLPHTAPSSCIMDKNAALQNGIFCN

O=C(O)C1CN(Cc2ccc(-c3noc(-c4onc(-c5ccccn5)c4C(F)(F)F)n3)cc2)C1
concentration at 24 h [1]: 54 nM
Ratio (Cynomolgus monkey [2]): > 400
CL (Mus musculus [3]): < 1%
IC50 (Cytochrome P450 2D6): > 40 µM
concentration at 4 h [4]: 2510 nM
fraction unbound [5]: 0.024
EC50 [6]: 2.9 µM
Vd [7]: 0.5 L/kg
clearance [8]: 2.6 mL/min/kg
half-life [9]: 4.5 h
inhibition in vivo at 0.3 mg/kg (Rattus norvegicus [10]): 50%
Ratio (Canis familiaris [11]): 7.4
IC50 (Cytochrome P450 2C9): > 40 µM
Stability (Liver microsome [12]): 100%
Activity (Salmonella typhimurium): Non-toxic
fraction unbound [13]: 0.065
CL (Canis familiaris [14]): 8.4%
IC50 (Cytochrome P450 2B6): > 40 µM
fraction unbound [15]: 0.005
Ratio EC50 (CHO): 3.2
inhibition in vivo at 1 mg/kg (Rattus norvegicus [16]): 85%
CL (Cynomolgus monkey [17]): 32%
Ratio (Mus musculus [18]): 2.8
Stability (Liver microsome [19]): 88%
IC50 (Cytochrome P450 3A4): > 40 µM
inhibition (Homo sapiens): 12%
Vd [20]: 0.7 L/kg
inhibition at 30 µM (hERG (KCNH2)): 34%
bioavailability [21]: 70%
half-life [22]: 4.8 h
IC50 (Cytochrome P450 1A2): > 40 µM
clearance [23]: 1 mL/min/kg
Stability [24]: 100%
